In article PMC4238785 (British Journal of Clinical Pharmacology, 2014):
Read-outs that look alike come from different tables or passages of the source.

Tests used:
[1] = format: in vivo, human; settings: for Tmax / Vd/F: male, human, plasma, po
In short: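 Healthy subjects received a single oral 20 mg test-compound dose with 240 ml water after an overnight fast, continued to 4 h. Period 2, after a 5−7 day washout: CYP3A4 inhibitor 400 mg orally once daily for 7 days, co-dosed on day 5. Plasma was sampled predose–72 h, acidified (citrate, pH 1.5) and run by chiral LC-MS. Ratios: ANOVA (log values, period and subject effects), least-square geometric means, 90% CI.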

[2] = cited from earlier work
[3] = format: in vivo, human
In short: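 Healthy subjects fasted overnight and received a single oral 30 mg test-compound dose in each of three periods. After a 4-day washout, it was followed 5 min later by 600 mg i.v. inducer over 30 min. Then 600 mg oral inducer daily on days 7–21, co-dosed on day 20. Plasma (predose–48 h) was citric-acid stabilised, extracted with MTBE and run by achiral LC-MS. Ratios: ANOVA of log values, geometric-mean 90% CI.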

OATP1B1 = settings: in vitro studies, no reference given; cited from earlier work
CYP3A4 = settings: [14C]-apremilast, in vitro; cited from earlier work
MDR1 = settings: in vitro studies, no reference given; cited from earlier work
OATP1B3 = settings: in vitro studies, no reference given; cited from earlier work
CYP2A6 = settings: [14C]-apremilast, in vitro; cited from earlier work
CYP1A2 = settings: [14C]-apremilast, in vitro; cited from earlier work
[4] = acidic conditions; no reference given; cited from earlier work
[5] = midazolam with rifampicin; cited from earlier work
[6] = apremilast 20 mg with ketoconazole 400 mg once daily vs alone
[7] = apremilast given with ketoconazole vs alone
[8] = with ketoconazole vs apremilast 20 mg alone, least-square geometric means
[9] = multiple oral doses of rifampicin vs apremilast alone
[10] = with i.v. rifampicin vs apremilast 30 mg alone, least-square geometric means

SMILES: CCOc1cc(C(CS(C)(=O)=O)N2C(=O)c3cccc(N)c3C2=O)ccc1OC (stereo not drawn) [CC-10055]
- concentrations in urine ([1]; KETO study): no detectable concentrations
- overall metabolite to parent ratios in plasma ([1]; KETO study): ≤ 5%

SMILES: CCOc1cc([C@@H](CS(C)(=O)=O)N2C(=O)c3cccc(NC(C)=O)c3C2=O)ccc1OC [apremilast]
- fraction of apremilast excreted unchanged in the urine ([1]; KETO study, overall): < 5%
- CL/F ([1]; apremilast 20 mg single oral dose alone, n = 18, arithmetic mean (SD)): 10.2 (3.5) l h^−1
- increase of AUC(0,∞) by ketoconazole [1, 6]: ≈ 36%
- increase of Cmax by ketoconazole [1, 6]: 5%
- change in renal clearance [1, 7]: no meaningful change
- increase in the percentage of urinary excretion [1, 7]: approximately 36%
- Tmax [1]: 4 h
- Vd/F [1]: 84 L
- Tmax ([1]; 20 mg): 2.5 h
- Vd/F ([1]; 20 mg): 111 L
- AUC(0,∞) Ratio (90% CI) [1, 8]: 136.4 (126.2, 147.5) %
- CL/F Ratio (90% CI) [1, 8]: 73.3 (67.8, 79.2) %
- Cmax Ratio (90% CI) [1, 8]: 104.9 (92.2, 119.3) %
- Vz/F Ratio (90% CI) [1, 8]: 77.5 (69.8, 86.1) %
- t1/2 Ratio (90% CI) [1, 8]: 106.5 (100.3, 112.7) %
- dose excreted unchanged in urine [2]: 3%
- increase in Cmax ([3]; after i.v. rifampicin vs apremilast alone): 13%
- CL/F ([3]; apremilast 30 mg single oral dose alone, n = 21, arithmetic mean (SD)): 10.0 (3.02) l h^−1
- Tmax ([3]; apremilast 30 mg single oral dose alone, n = 21, median (range)): 2.0 (0.5–5.0) h
- Tmax ([3]; both, human, plasma, oral): 1.25 h
- Vd/F ([3]; both, human, plasma, oral): 115 L
- Tmax ([3]; both, human, plasma, po): 1 h
- Vd/F ([3]; both, human, plasma, po): 342 L
- half-life ([3]; both, human, plasma, po): 6.31 h
- Tmax ([3]; both, human, plasma, po, 30 mg): 2 h
- Vd/F ([3]; both, human, plasma, po, 30 mg): 119 L
- half-life ([3]; both, human, plasma, po, 30 mg): 8.2 h
- decrease of Cmax [3, 9]: approximately 43%
- decrease of mean AUC(0,∞) [3, 9]: ≈ 72%
- increase of apremilast clearance [3, 9]: ≈ 3.6 fold
- AUC(0,∞) Ratio (90% CI) [3, 10]: 95.71 (88.0, 104.1) %
- Cmax Ratio (90% CI) [3, 10]: 113.1 (103.2, 123.9) %
- transporter substrate (OATP1B1): not a substrate
- rate of metabolism by CYP isoform (CYP3A4): high rate
- transporter substrate (MDR1): is a MDR1 substrate
- transporter substrate (OATP1B3): not a substrate
- rate of metabolism by CYP isoform (CYP2A6): lower rates of metabolism
- rate of metabolism by CYP isoform (CYP1A2): lower rates of metabolism
- stability [4]: stable

SMILES: Cc1ncc2n1-c1ccc(Cl)cc1C(c1ccccc1F)=NC2 [midazolam]
- exposure relative to administration alone [5]: 4%
